Source: PubChem (several laboratories)
NSD2 inh: NSD2 histone methyltransferase inhibitors, primary screen, biochemical, AlphaScreen, single concentration, set 2 | 0.54% of 310,000 active | inhibition, % at 12.5 µM | NSD2 peptide methylation, 120 min | AID 743445, 2014
DNMT1 block: human DNMT1 methyltransferase inhibitors, primary screen, biochemical, molecular beacon, fluorescence, HinP1I cleavage, uHTS; DNA (cytosine-5)-methyltransferase 1 (Homo sapiens), P26358; AID 588458, 2011; 0.83% of 360,000 active; inhibition (reported as % activation of signal), % at 10 µM
Target sequence (P26358 504-1616 limits assumed): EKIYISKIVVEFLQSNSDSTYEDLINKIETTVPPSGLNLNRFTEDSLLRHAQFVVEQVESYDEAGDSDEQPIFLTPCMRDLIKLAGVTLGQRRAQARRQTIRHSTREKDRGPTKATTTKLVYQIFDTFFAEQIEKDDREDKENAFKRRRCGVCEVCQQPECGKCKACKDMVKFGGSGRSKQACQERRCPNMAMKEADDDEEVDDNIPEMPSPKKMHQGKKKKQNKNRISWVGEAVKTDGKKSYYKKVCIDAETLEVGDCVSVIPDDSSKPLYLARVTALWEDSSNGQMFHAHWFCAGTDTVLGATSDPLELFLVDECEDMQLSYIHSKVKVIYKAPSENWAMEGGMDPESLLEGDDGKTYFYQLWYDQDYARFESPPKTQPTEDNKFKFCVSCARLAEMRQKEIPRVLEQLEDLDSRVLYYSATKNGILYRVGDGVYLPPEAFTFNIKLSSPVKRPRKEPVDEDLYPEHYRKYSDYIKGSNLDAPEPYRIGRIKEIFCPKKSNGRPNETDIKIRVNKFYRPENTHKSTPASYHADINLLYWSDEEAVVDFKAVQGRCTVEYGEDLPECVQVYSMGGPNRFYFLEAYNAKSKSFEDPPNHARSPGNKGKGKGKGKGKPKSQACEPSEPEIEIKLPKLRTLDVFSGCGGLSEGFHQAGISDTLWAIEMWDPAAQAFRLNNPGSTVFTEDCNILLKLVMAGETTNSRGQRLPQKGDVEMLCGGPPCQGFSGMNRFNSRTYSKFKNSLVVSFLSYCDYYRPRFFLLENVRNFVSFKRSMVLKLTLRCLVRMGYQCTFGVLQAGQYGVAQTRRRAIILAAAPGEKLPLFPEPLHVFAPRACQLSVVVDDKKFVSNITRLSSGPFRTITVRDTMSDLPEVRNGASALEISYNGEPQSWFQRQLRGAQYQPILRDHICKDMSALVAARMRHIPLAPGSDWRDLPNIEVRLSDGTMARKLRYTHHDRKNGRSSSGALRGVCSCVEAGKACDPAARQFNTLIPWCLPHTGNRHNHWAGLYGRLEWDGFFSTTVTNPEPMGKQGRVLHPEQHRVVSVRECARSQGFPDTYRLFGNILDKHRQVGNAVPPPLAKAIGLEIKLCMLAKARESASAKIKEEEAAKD
HCV NS3 hel inh: inhibitors of HCV NS3 helicase, primary screen, biochemical, Cy5 molecular beacon fluorescence | Hepatitis C virus NS3 helicase | NS3 helicase DNA unwinding | inhibition, % at 10.9 µM | 0.56% of 290,000 active;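 active = inhibition above the mean of all tested compounds plus 3 SD, set per campaign, cut at about 35% in these data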
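Measured by: Cy5 fluorescence, 0 and 60 min reads / Assay system: NS3 helicase fragment of HCV / Control set: low DMSO, high thioflavine S at 110 µM / Times: 1 h reaction at 25 °C, ATP-initiated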
Casp6 inh: human caspase-6 inhibitors, primary screen, biochemical, VEID-R110 fluorescence, single point, set 2 | P55212 | purified caspase-6, Z-VEID-R110 cleavage fluorescence | inhibition, % at 12.5 µM | 0.53% of 350,000 active | AID 686996, 2013;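 active = mean inhibition across replicates at least about 35%, with every replicate also reaching that limit, limit read from the data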
Large screens that a line does not name were inactive. This is a sample that favours compounds with a hit; in the whole collection about 1.5% have one here. Rule as the data show it, unless noted: active = inhibition above about 50%; inactive = the rest.

COc1cc(-c2cccs2)cc(=O)c2c(C)oc(C)c12	DNMT1 block 71
CCNC(=S)N1CCCCC1CO (stereo not drawn)	Casp6 inh 47
Cc1noc(C)c1S(=O)(=O)Nc1ccc2c(c1)C(=O)N([C@@H](C)CO)C[C@H](C)[C@H](CN(C)S(=O)(=O)c1c(C)noc1C)OCCCC[C@@H](C)O2	none (no result: NSD2 inh, DNMT1 block, HCV NS3 hel inh)
COc1c(-c2ccc(O)c(O)c2)oc2cc(O)cc(O)c2c1=O	Casp6 inh 48 (no result: NSD2 inh, HCV NS3 hel inh)
O=C(CC1CC1)N1CC(=O)N2[C@H](CO)[C@H](c3ccc(C#Cc4cccc(F)c4)cc3)[C@H]2C1	none (no result: NSD2 inh, DNMT1 block, HCV NS3 hel inh)
S=C(NC1CC1)SCc1ccco1	Casp6 inh 53 (no result: HCV NS3 hel inh)
C[C@@H]1CN([C@@H](C)CO)C(=O)c2cc(NC(=O)c3ccncc3)ccc2O[C@@H](C)CCCCO[C@@H]1CN(C)C(=O)Nc1cccc2ccccc12	none (no result: NSD2 inh, DNMT1 block, HCV NS3 hel inh)
CCCNC(=O)N1C[C@@H]2[C@H](c3ccccc31)[C@H](CO)N2C(=O)Nc1ccc(F)cc1	none (no result: NSD2 inh, DNMT1 block, HCV NS3 hel inh)
Cc1ccc2occ(C(c3nnnn3Cc3ccccc3)N3CCOCC3)c(=O)c2c1 (stereo not drawn)	NSD2 inh 67 (no result: Casp6 inh)
CN1CCc2cc3c(c4c2[C@H]1[C@H](O)c1ccccc1-4)OCO3	DNMT1 block 70, Casp6 inh 49 (no result: NSD2 inh)
CC(C)(C)c1ccc(C(=O)NNc2cc(N3CCCCC3)nc(N3CCCCC3)n2)cc1	none (no result: NSD2 inh, Casp6 inh)
O=C(C1CCOCC1)N1CC(=O)N2[C@H](CO)[C@H](c3ccc(C#Cc4cccc(F)c4)cc3)[C@@H]2C1	none (no result: NSD2 inh, DNMT1 block, HCV NS3 hel inh)
COc1ccccc1C(=O)Nc1ccc2c(c1)nc1n2CCN(C2CCCCC2)C1	DNMT1 block 60
O=C(NC(=S)NNS(=O)(=O)c1ccccc1)c1ccccc1[N+](=O)[O-]	Casp6 inh 52
Cc1c(O)cc2c(c1O)C(=O)CC(c1ccc(O)cc1)O2 (stereo not drawn)	Casp6 inh 46 (no result: NSD2 inh)
COc1ccccc1C(=O)N1C[C@H]2[C@@H](c3ccccc31)[C@H](CO)N2C(=O)Cc1ccccc1	none (no result: NSD2 inh, DNMT1 block, HCV NS3 hel inh)
OC(CNC1CCCCC1)COCCOc1ccc(Br)cc1 (stereo not drawn)	Casp6 inh 47
NC(=O)C1C(=O)c2ccccc2C1(C[N+](=O)[O-])c1ccccc1 (stereo not drawn)	Casp6 inh 69 (no result: HCV NS3 hel inh)
CCC(=O)N1CCCCN2[C@H](C1)[C@H](c1ccc(C#Cc3ccccc3F)cc1)[C@@H]2CO	none (no result: NSD2 inh, DNMT1 block, HCV NS3 hel inh)
O=[N+]([O-])c1ccc(NCCN2CCOCC2)c([N+](=O)[O-])c1	Casp6 inh 42
C[C@@H]1CN([C@@H](C)CO)C(=O)c2cc(-c3cccc(C#N)c3)cnc2O[C@@H]1CN(C)Cc1ccncc1	none (no result: NSD2 inh, DNMT1 block, HCV NS3 hel inh)
CC(=O)/C=C1/SC(CC(=O)O)C(=O)N1c1ccccc1 (stereo not drawn)	NSD2 inh 115 (no result: Casp6 inh)
Cc1noc(C)c1NC(=O)N[C@@H]1C=C[C@@H](CC(=O)N2CCCCC2)O[C@@H]1CO	none (no result: NSD2 inh, DNMT1 block, HCV NS3 hel inh)
C[C@@H]1CCCCO[C@H](CN(C)Cc2ccc3c(c2)OCO3)[C@H](C)CN([C@@H](C)CO)C(=O)c2cc(NS(=O)(=O)c3ccccc3)ccc2O1	none (no result: NSD2 inh, DNMT1 block, HCV NS3 hel inh)
O=C(C[C@@H]1C=C[C@@H](NC(=O)c2ccc(F)cc2)[C@@H](CO)O1)NCc1ccncn1	Casp6 inh 87 (no result: NSD2 inh, DNMT1 block, HCV NS3 hel inh)
COCC(C)OC(=O)c1c(N)n(CC(C)C)c2nc3ccccc3nc12 (stereo not drawn)	DNMT1 block 60 (no result: Casp6 inh)
COc1ccc(C2C(C(C)=O)=C(C)N=c3s/c(=C\c4cc(C)n(C)c4C)c(=O)n32)c(OC)c1 (stereo not drawn)	none (no result: Casp6 inh)
COCCn1c(SCC(=O)Nc2ccccc2OC)nc2ccccc2c1=O	none
COc1ccccc1N1CCN(C(=O)CSc2nc(-c3ccccc3)cc(=O)[nH]2)CC1	none (no result: Casp6 inh)
COc1cccc(C(=O)OC(C)C(=O)NCC2CCCCC2)c1 (stereo not drawn)	Casp6 inh 36 (no result: HCV NS3 hel inh)
NNC(=O)CC1=NNC(=O)C1	Casp6 inh 40 (no result: HCV NS3 hel inh)
O=C(C[C@H]1C=C[C@@H](NC(=O)c2ccc(F)cc2)[C@H](CO)O1)NCc1ccncn1	none (no result: NSD2 inh, DNMT1 block, HCV NS3 hel inh)
O=C(CN1C(=O)S/C(=C/c2cccn2-c2ccc(O)cc2)C1=O)N1CCCC1	none
Cc1noc(C)c1NC(=O)Nc1cccc2c1O[C@@H](CN(C)Cc1ccncc1)[C@@H](C)CN([C@@H](C)CO)C2=O	none (no result: NSD2 inh, DNMT1 block, HCV NS3 hel inh)
Clc1cccc(-c2nn3c(Cn4cnc5ccccc54)nnc3s2)c1	Casp6 inh 57
CC(C)c1ccc(-c2nnc(SCC(=O)NC3CC3)n2C)cc1	Casp6 inh 53
CCCNC(=O)N1[C@H](CO)[C@H](c2ccccc2)[C@@H]1CNC(=O)C1CCCCC1	none (no result: NSD2 inh, DNMT1 block, HCV NS3 hel inh)
COCOc1cc(O)c2c(=O)c(OCOC)c(-c3ccc(OCOC)c(OCOC)c3)oc2c1	Casp6 inh 51 (no result: NSD2 inh, HCV NS3 hel inh)
O=C(NN1C(=O)/C(=C/C=C/c2ccco2)SC1=S)c1ccccc1O	DNMT1 block 91, Casp6 inh 92 (no result: NSD2 inh)
CCN1/C(=C/C=C/c2oc3ccc(-c4ccccc4)cc3[n+]2CC)Oc2ccc(-c3ccccc3)cc21	DNMT1 block 149 (no result: NSD2 inh)
Cc1cc(N2C(=O)C(O)=C(C(=O)c3cc4ccccc4o3)C2c2ccc(OC(C)C)cc2)no1 (stereo not drawn)	none
O=C(CCNS(=O)(=O)c1ccc(Br)cc1)N1CCCCCCC1	none (no result: HCV NS3 hel inh)
CCCC#Cc1ccc2c(c1)O[C@@H](CN(C)C(=O)c1ccncc1)[C@@H](C)CN([C@@H](C)CO)S2(=O)=O	none (no result: NSD2 inh, DNMT1 block, HCV NS3 hel inh)
N#C/C(=C\c1ccc([N+](=O)[O-])o1)C(=O)Nc1ccc(F)cc1	HCV NS3 hel inh 43
Cc1ccc(S(=O)(=O)N(C)C[C@H]2Oc3c(NC(=O)CCCCCC(=O)Nc4ccccc4N)cccc3C(=O)N([C@@H](C)CO)C[C@H]2C)cc1	none (no result: NSD2 inh, DNMT1 block, HCV NS3 hel inh)
O=c1c(O[C@@H]2O[C@H](CO)[C@H](O)[C@H](O)[C@H]2O)c(-c2ccc(O)c(O)c2)oc2cc(O)cc(O)c12	none (no result: NSD2 inh, DNMT1 block, Casp6 inh)
Nc1ccc(S(=O)(=O)Nc2nc3ccccc3o2)cc1	Casp6 inh 62
COc1ccc2c(c1OC)C(=O)OC2C1c2c(cc3c(c2OC)OCO3)CCN1C (stereo not drawn)	none (no result: NSD2 inh)
COc1ccc(S(=O)(=O)Nc2ccc3c(c2)CC(=O)N([C@@H](C)CO)C[C@@H](C)[C@H](CN(C)Cc2ccc(-c4ccccc4)cc2)O3)cc1	none (no result: NSD2 inh, DNMT1 block, HCV NS3 hel inh)
Cc1cccc(C)c1NC(=O)c1cc(S(=O)(=O)N2CCC3(CC2)OCCO3)ccc1F	Casp6 inh 65 (no result: HCV NS3 hel inh)
Cc1cc(/C=c2\sc3nc4ccccc4n3c2=O)c(C)n1-c1ccc(C(=O)O)cc1	none (no result: NSD2 inh)
Cn1c(SCC(=O)OCc2ccccc2)nnc1-c1ccco1	none (no result: Casp6 inh)
O=C(O)C(Cc1ccccc1)N1C(=O)/C(=C/C=C/c2ccco2)SC1=S (stereo not drawn)	NSD2 inh active, DNMT1 block 97, Casp6 inh 91
COc1ccc2c(c1)c(=O)oc1c(C)c(OCc3cc(C(=O)O)oc3C)ccc12	Casp6 inh 51 (no result: NSD2 inh)
O=C(Nc1ccccc1)c1nc[nH]c1C(=O)Nc1ccccc1F	Casp6 inh 49 (no result: NSD2 inh, HCV NS3 hel inh)
CC(=O)Nc1ccc(NC(=O)CSc2ccc(-c3ccc(-n4ccnc4)cc3)nn2)cc1	none (no result: HCV NS3 hel inh)
O=C1NC2c3c(Cl)sc(Cl)c3C(=O)C2O1 (stereo not drawn)	DNMT1 block 91, Casp6 inh 69 (no result: HCV NS3 hel inh)
COc1cccc(N2C(=O)CC(Nc3ccc(N4CCOCC4)cc3)C2=O)c1 (stereo not drawn)	none (no result: NSD2 inh, Casp6 inh)
O=C1NC(Cc2ccc(O)cc2)c2nc3ccc(Br)cc3c(=O)n2-c2ncccc21 (stereo not drawn)	Casp6 inh 40 (no result: NSD2 inh, HCV NS3 hel inh)
COc1cc(C(=O)NC(CCSC)C(=O)OCc2cc([N+](=O)[O-])cc3c2OCOC3)cc(OC)c1OC (stereo not drawn)	Casp6 inh 36
